In ChEMBL document CHEMBL1158403, “Discovery of CP-533536: an EP2 receptor selective prostaglandin E2 (PGE2) agonist that induces local bone formation” (Bioorg Med Chem Lett, 2009):

Test system: Rattus norvegicus
Assay: Induction of bone formation in rat assessed as bone mineral content at 0.3 mg/kg by peripheral quantitative computerized tomography
Conditions: not given

Row | Compound | Activity [%]
1 | CC(C)(C)c1ccc(CN(Cc2cccc(OCC(=O)O)c2)S(=O)(=O)c2cccnc2)cc1 | 2.5

Test system: Rattus norvegicus
Assay: Induction of bone formation in rat assessed as total bone area at 0.3 mg/kg by peripheral quantitative computerized tomography
Conditions: not given

Row | Compound | Activity [%]
2 | CC(C)(C)c1ccc(CN(Cc2cccc(OCC(=O)O)c2)S(=O)(=O)c2cccnc2)cc1 | -4.7

Test system: Rattus norvegicus
Assay: Induction of bone formation in rat assessed as bone mineral content at 3 mg/kg by peripheral quantitative computerized tomography
Conditions: not given

Row | Compound | Activity [%]
3 | CC(C)(C)c1ccc(CN(Cc2cccc(OCC(=O)O)c2)S(=O)(=O)c2cccnc2)cc1 | 53.5

Test system: not listed separately
Assay: Half life in Sprague-Dawley rat at 1 mg/kg, iv
Type: ADME, organism-based
Parameters: dose 1 mg/kg, route intravenous
Conditions: in vivo
Procedure, shortened: (§1)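 Male Sprague–Dawley rats were given a single i.v. dose of 1 mg/kg. Half-life, clearance and steady-state volume of distribution were derived from the plasma pharmacokinetic profile.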

Row | Compound | half-life [min]
4 | CC(C)(C)c1ccc(CN(Cc2cccc(OCC(=O)O)c2)S(=O)(=O)c2cccnc2)cc1 | 19.8

Test system: Rattus norvegicus
Assay: Induction of bone formation in rat assessed as total bone area at 3 mg/kg by peripheral quantitative computerized tomography
Conditions: not given

Row | Compound | Activity [%]
5 | CC(C)(C)c1ccc(CN(Cc2cccc(OCC(=O)O)c2)S(=O)(=O)c2cccnc2)cc1 | 20.6

Test system: Rattus norvegicus
Assay: Induction of bone formation in rat assessed as bone mineral density at 1 mg/kg by peripheral quantitative computerized tomography
Conditions: not given

Row | Compound | Activity [%]
6 | CC(C)(C)c1ccc(CN(Cc2cccc(OCC(=O)O)c2)S(=O)(=O)c2cccnc2)cc1 | 20.7

Test system: not listed separately
Assay: Volume of distribution at steady state in Sprague-Dawley rat at 1 mg/kg, iv
Type: ADME, organism-based
Parameters: dose 1 mg/kg, route intravenous
Conditions: in vivo, read-out: Vdss
Procedure, shortened: as §1

Row | Compound | Vd [L/kg]
7 | CC(C)(C)c1ccc(CN(Cc2cccc(OCC(=O)O)c2)S(=O)(=O)c2cccnc2)cc1 | 0.49

Test system: Rattus norvegicus
Assay: Induction of bone formation in rat assessed as bone mineral density at 0.3 mg/kg by peripheral quantitative computerized tomography
Conditions: not given

Row | Compound | Activity [%]
8 | CC(C)(C)c1ccc(CN(Cc2cccc(OCC(=O)O)c2)S(=O)(=O)c2cccnc2)cc1 | 7.5

Target: T1, Prostaglandin E2 receptor EP4 subtype (Rattus norvegicus, UniProt P43114)
Assay: Inhibition of rat EP4 receptor expressed in HEK293 cells
Type: cell-based
Conditions: not given
Procedure, shortened: (§2)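 Rat EP₂ or rat EP₄ receptor stably transfected into HEK-293 cells. Membranes were prepared from these cells for the receptor binding assay.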

T1 sequence (P43114 whole entry): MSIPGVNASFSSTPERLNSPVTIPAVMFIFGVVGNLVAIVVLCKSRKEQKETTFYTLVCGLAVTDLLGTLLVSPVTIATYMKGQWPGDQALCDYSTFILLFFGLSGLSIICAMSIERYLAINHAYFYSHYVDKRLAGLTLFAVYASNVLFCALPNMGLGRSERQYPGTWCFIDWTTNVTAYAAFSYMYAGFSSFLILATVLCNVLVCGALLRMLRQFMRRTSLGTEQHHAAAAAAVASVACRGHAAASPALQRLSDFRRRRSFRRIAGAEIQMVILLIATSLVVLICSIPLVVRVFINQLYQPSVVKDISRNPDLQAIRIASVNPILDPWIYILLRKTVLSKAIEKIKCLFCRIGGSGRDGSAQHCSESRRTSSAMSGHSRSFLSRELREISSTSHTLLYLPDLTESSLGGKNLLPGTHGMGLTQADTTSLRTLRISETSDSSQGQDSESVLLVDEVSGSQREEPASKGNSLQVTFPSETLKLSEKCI

Row | IC50 [nM] | Compound
9 | > 3200 | CCCCc1ccc(CN(CCCCCCC(=O)O)S(C)(=O)=O)cc1
10 | > 3200 | CCCCc1ccc(CN(Cc2ccccc2OCC(=O)O)S(C)(=O)=O)cc1
11 | > 3200 | CC(C)CC(O)CCCN(CCCCCCC(=O)O)S(C)(=O)=O (centres undefined)
12 | 2530 | CCCCCC(O)CCCN(CCCCCCC(=O)O)S(C)(=O)=O (centres undefined)
13 | 2470 | CC(C)(C)c1ccc(CN(CCCCCCC(=O)O)S(C)(=O)=O)cc1
14 | > 3200 | CC(C)(C)c1ccc(CN(Cc2cccc(CCC(=O)O)c2)S(C)(=O)=O)cc1
15 | > 3200 | CS(=O)(=O)N(CCCCCCC(=O)O)Cc1ccc(-c2ccccc2)cc1
16 | > 3200 | CCCCc1ccc(CN(CCCCOCC(=O)O)S(C)(=O)=O)cc1
17 | > 3200 | CCCCc1ccc(CN(c2ccc(CCCC(=O)O)cc2)S(C)(=O)=O)cc1
18 | > 3200 | CCCCCC(=O)c1ccc(CN(CCCCCCC(=O)O)S(C)(=O)=O)cc1
19 | > 3200 | CCCCCC(O)c1ccc(CN(CCCCCCC(=O)O)S(C)(=O)=O)cc1 (centres undefined)
20 | > 3200 | CC(C)(C)c1ccc(CN(Cc2cccc(OCC(=O)O)c2)S(=O)(=O)c2cccnc2)cc1

The remaining lines, values behind:

Row | Compound | IC50 [nM]
21 | CC(C)(C)c1ccc(CN(Cc2cccc(CCC(=O)O)c2)S(=O)(=O)c2ccccn2)cc1 | > 3200
22 | CC(C)(C)c1ccc(CN(Cc2cccc(CCC(=O)O)c2)S(=O)(=O)c2nccs2)cc1 | > 3200
23 | CC(C)(C)c1ccc(CN(Cc2cccc(CCC(=O)O)c2)S(=O)(=O)c2ccc(Cl)cc2)cc1 | > 3200
24 | CC(C)(C)c1ccc(CN(Cc2cccc(OCC(=O)O)c2)S(C)(=O)=O)cc1 | > 3200
25 | CCCCc1ccc(CN(Cc2cccc(CCC(=O)O)c2)S(C)(=O)=O)cc1 | > 3200
26 | CCCCc1ccc(CN(CCc2ccc(CC(=O)O)cc2)S(C)(=O)=O)cc1 | > 3200
27 | CCCCC(O)c1ccc(CN(CCCCCCC(=O)O)S(C)(=O)=O)cc1 (centres undefined) | > 3200
28 | CC(C)(C)c1ccc(CN(Cc2cccc(CCC(=O)O)c2)S(=O)(=O)c2ccccc2)cc1 | > 3200
29 | CCCCc1ccc(CN(c2ccccc2CCCC(=O)O)S(C)(=O)=O)cc1 | > 3200
30 | CCCCc1ccc(CN(c2cccc(CCC(=O)O)c2)S(C)(=O)=O)cc1 | > 3200
31 | CCCCc1ccc(CN(CCCOc2cccc(C(=O)O)c2)S(C)(=O)=O)cc1 | > 3200
32 | CCCCC[C@H](O)/C=C/[C@H]1[C@H](O)CC(=O)[C@@H]1C/C=C\CCCC(=O)O [DINOPROSTONE] | 2.1

Target: T1, Prostaglandin E2 receptor EP4 subtype
Assay: Agonist activity against rat EP4 receptor expressed in HEK293 cells assessed as stimulation of cAMP release
Type: functional, cell-based
Conditions: not given

Row | Compound | EC50 [nM]
33 | CCCCC[C@H](O)/C=C/[C@H]1[C@H](O)CC(=O)[C@@H]1C/C=C\CCCC(=O)O [DINOPROSTONE] | 0.7

Test system: not listed separately
Assay: Clearance in Sprague-Dawley rat at 1 mg/kg, iv
Type: ADME, organism-based
Parameters: dose 1 mg/kg, route intravenous
Conditions: in vivo
Procedure, shortened: as §1

Row | Compound | clearance [mL/min/kg]
34 | CC(C)(C)c1ccc(CN(Cc2cccc(OCC(=O)O)c2)S(=O)(=O)c2cccnc2)cc1 | 56

Test system: Rattus norvegicus
Assay: Induction of bone formation in rat assessed as bone mineral content at 1 mg/kg by peripheral quantitative computerized tomography
Conditions: not given

Row | Compound | Activity [%]
35 | CC(C)(C)c1ccc(CN(Cc2cccc(OCC(=O)O)c2)S(=O)(=O)c2cccnc2)cc1 | 26.3

Target: T2, Prostaglandin E2 receptor EP2 subtype (Rattus norvegicus, UniProt Q62928)
Assay: Inhibition of rat EP2 receptor expressed in HEK293 cells
Type: cell-based
Conditions: not given
Procedure, shortened: as §2

T2 sequence (Q62928 whole entry): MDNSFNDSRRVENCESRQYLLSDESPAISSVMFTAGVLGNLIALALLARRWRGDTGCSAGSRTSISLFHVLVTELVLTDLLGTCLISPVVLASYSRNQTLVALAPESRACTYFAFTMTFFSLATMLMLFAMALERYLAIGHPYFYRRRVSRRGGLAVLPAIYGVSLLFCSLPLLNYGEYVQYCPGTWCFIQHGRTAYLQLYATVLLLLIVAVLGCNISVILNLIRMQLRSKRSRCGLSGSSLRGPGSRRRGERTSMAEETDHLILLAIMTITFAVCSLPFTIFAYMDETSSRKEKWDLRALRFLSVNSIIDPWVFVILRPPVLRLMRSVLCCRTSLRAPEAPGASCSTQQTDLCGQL

Row | IC50 [nM] | Compound
36 | 160 | CCCCc1ccc(CN(CCCCCCC(=O)O)S(C)(=O)=O)cc1
37 | > 3200 | CCCCc1ccc(CN(Cc2ccccc2OCC(=O)O)S(C)(=O)=O)cc1
38 | 2500 | CC(C)CC(O)CCCN(CCCCCCC(=O)O)S(C)(=O)=O (centres undefined)
39 | 225 | CCCCCC(O)CCCN(CCCCCCC(=O)O)S(C)(=O)=O (centres undefined)
40 | 590 | CC(C)(C)c1ccc(CN(CCCCCCC(=O)O)S(C)(=O)=O)cc1
41 | 379 | CC(C)(C)c1ccc(CN(Cc2cccc(CCC(=O)O)c2)S(C)(=O)=O)cc1
42 | 289 | CS(=O)(=O)N(CCCCCCC(=O)O)Cc1ccc(-c2ccccc2)cc1
43 | 910 | CCCCCC(O)CCCN(CCCCCC(=O)O)S(C)(=O)=O (centres undefined)
44 | 701 | CCCCc1ccc(CN(CCCCOCC(=O)O)S(C)(=O)=O)cc1
45 | 654 | CCCCc1ccc(CN(c2ccc(CCCC(=O)O)cc2)S(C)(=O)=O)cc1
46 | 636 | CCCCCC(=O)c1ccc(CN(CCCCCCC(=O)O)S(C)(=O)=O)cc1
47 | 93 | CCCCCC(O)c1ccc(CN(CCCCCCC(=O)O)S(C)(=O)=O)cc1 (centres undefined)
48 | 50 | CC(C)(C)c1ccc(CN(Cc2cccc(OCC(=O)O)c2)S(=O)(=O)c2cccnc2)cc1

The next lines start with the compound.

Row | Compound | IC50 [nM]
49 | CC(C)(C)c1ccc(CN(Cc2cccc(CCC(=O)O)c2)S(=O)(=O)c2ccccn2)cc1 | 52
50 | CC(C)(C)c1ccc(CN(Cc2cccc(CCC(=O)O)c2)S(=O)(=O)c2nccs2)cc1 | 63
51 | CC(C)(C)c1ccc(CN(Cc2cccc(CCC(=O)O)c2)S(=O)(=O)c2ccc(Cl)cc2)cc1 | > 3200
52 | CC(C)(C)c1ccc(CN(Cc2cccc(OCC(=O)O)c2)S(C)(=O)=O)cc1 | 792
53 | CCCCc1ccc(CN(Cc2cccc(CCC(=O)O)c2)S(C)(=O)=O)cc1 | 270
54 | CCCCc1ccc(CN(CCc2ccc(CC(=O)O)cc2)S(C)(=O)=O)cc1 | 833
55 | CCCCC(O)c1ccc(CN(CCCCCCC(=O)O)S(C)(=O)=O)cc1 (centres undefined) | 502
56 | CC(C)(C)c1ccc(CN(Cc2cccc(CCC(=O)O)c2)S(=O)(=O)c2ccccc2)cc1 | 278
57 | CCCCCC(O)CCCN(CCCCC(=O)O)S(C)(=O)=O (centres undefined) | > 3200
58 | CCCCc1ccc(CN(c2ccccc2CCCC(=O)O)S(C)(=O)=O)cc1 | 494
59 | CCCCc1ccc(CN(c2cccc(CCC(=O)O)c2)S(C)(=O)=O)cc1 | > 3200
60 | CCCCc1ccc(CN(CCCOc2cccc(C(=O)O)c2)S(C)(=O)=O)cc1 | 3130

Test system: Rattus norvegicus
Assay: Induction of bone formation in rat assessed as bone mineral density at 3 mg/kg by peripheral quantitative computerized tomography
Conditions: not given

Row | Compound | Activity [%]
61 | CC(C)(C)c1ccc(CN(Cc2cccc(OCC(=O)O)c2)S(=O)(=O)c2cccnc2)cc1 | 27.5

Target: T2, Prostaglandin E2 receptor EP2 subtype
Assay: Agonist activity against rat EP2 receptor expressed in HEK293 cells assessed as stimulation of cAMP release
Type: functional, cell-based
Conditions: not given

Row | EC50 [nM] | Compound
62 | 94 | CCCCc1ccc(CN(CCCCCCC(=O)O)S(C)(=O)=O)cc1
63 | 134 | CCCCCC(O)CCCN(CCCCCCC(=O)O)S(C)(=O)=O (centres undefined)
64 | 48 | CC(C)(C)c1ccc(CN(Cc2cccc(CCC(=O)O)c2)S(C)(=O)=O)cc1
65 | 457 | CS(=O)(=O)N(CCCCCCC(=O)O)Cc1ccc(-c2ccccc2)cc1
66 | 407 | CCCCc1ccc(CN(CCCCOCC(=O)O)S(C)(=O)=O)cc1
67 | 587 | CCCCc1ccc(CN(c2ccc(CCCC(=O)O)cc2)S(C)(=O)=O)cc1
68 | 887 | CCCCCC(=O)c1ccc(CN(CCCCCCC(=O)O)S(C)(=O)=O)cc1
69 | 44 | CCCCCC(O)c1ccc(CN(CCCCCCC(=O)O)S(C)(=O)=O)cc1 (centres undefined)
70 | 0.3 | CC(C)(C)c1ccc(CN(Cc2cccc(OCC(=O)O)c2)S(=O)(=O)c2cccnc2)cc1

The next lines start with the compound.

Row | Compound | EC50 [nM]
71 | CC(C)(C)c1ccc(CN(Cc2cccc(CCC(=O)O)c2)S(=O)(=O)c2ccccn2)cc1 | 2.3
72 | CC(C)(C)c1ccc(CN(Cc2cccc(CCC(=O)O)c2)S(=O)(=O)c2nccs2)cc1 | 1.1
73 | CC(C)(C)c1ccc(CN(Cc2cccc(OCC(=O)O)c2)S(C)(=O)=O)cc1 | 203
74 | CCCCc1ccc(CN(Cc2cccc(CCC(=O)O)c2)S(C)(=O)=O)cc1 | 34.4
75 | CCCCc1ccc(CN(CCc2ccc(CC(=O)O)cc2)S(C)(=O)=O)cc1 | 413
76 | CCCCC(O)c1ccc(CN(CCCCCCC(=O)O)S(C)(=O)=O)cc1 (centres undefined) | 423
77 | CC(C)(C)c1ccc(CN(Cc2cccc(CCC(=O)O)c2)S(=O)(=O)c2ccccc2)cc1 | 0.2
78 | CCCCc1ccc(CN(c2ccccc2CCCC(=O)O)S(C)(=O)=O)cc1 | 103

Test system: Rattus norvegicus
Assay: Induction of bone formation in rat assessed as total bone area at 1 mg/kg by peripheral quantitative computerized tomography
Conditions: not given

Row | Compound | Activity [%]
79 | CC(C)(C)c1ccc(CN(Cc2cccc(OCC(=O)O)c2)S(=O)(=O)c2cccnc2)cc1 | 4.4
